RAD54 branch: inhibitors of human RAD54 branch migration, primary screen, biochemical, fluorescence, single point | actives 0.14% (n = 360,000) | AID 602329, 2012 | RAD54 Holliday junction branch migration, FAM/BHQ fluorescence | DNA repair and recombination protein RAD54-like (Homo sapiens), Q92698 | inhibition, % at 10.4 µM;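 active means mean normalized replicate activity at least 40 and at least half of replicates scoring 40 or more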;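 further: 0% = median of neutral control wells and 100% = median of positive control wells; inhibitors cause a drop in the FAM fluorescence signal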
S100A4 inh HTS: inhibitors of S100A4-myosin IIA peptide binding, primary screen, biochemical, fluorescence polarization, TAMRA-MyoIIA peptide. AID 652163, 2013. inhibition, % at 10.7 µM. Protein S100-A4 (Homo sapiens), P26447. actives 0.14% (n = 360,000);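 active means mean inhibition of at least 70% across replicates, with every replicate also reaching that level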
Target sequence (P26447 whole entry, looked up): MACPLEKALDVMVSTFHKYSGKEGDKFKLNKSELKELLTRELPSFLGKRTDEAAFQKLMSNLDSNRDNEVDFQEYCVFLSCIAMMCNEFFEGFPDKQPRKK
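incubation = readout 5 min after mixing, signal stable up to 60 min | system = S100A4 monomer protein | buffer or medium = HEPES pH 7.2 with CaCl2, KCl, NaCl, DTT, Triton | benchmarks = neutral control DMSO, positive control TFP | also added = fluorescent myosin IIA peptide, 5 nM | compound dosing = one concentration per compound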
SR-BI DiI inh: inhibitors of SR-BI mediated HDL lipid uptake, primary screen, ldlA[mSR-BI] cells, fluorescence, single point. AID 488896, 2010. inhibition, % at 12.5 µM. Scavenger receptor class B member 1 (Mus musculus), Q61009. ldlA[mSR-BI] CHO cells, DiI-HDL uptake fluorescence, 3 h. actives 0.96% (n = 320,000);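 active means mean replicate inhibition of at least 70% and a set share of replicates each scoring 70 or more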;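 further: 0% = median of neutral control wells and 100% = median of positive control wells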
dFosB act-1: activators of delta FosB homodimer, primary screen, biochemical, fluorescence polarization, TAMRA-CDK5 oligo, single point | activation, % at 25 µM | purified delta FosB; percent of positive-control signal above neutral wells | Protein FosB (Mus musculus), P13346 | AID 493131, 2011 | actives 0.99% (n = 340,000);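 active means mean activation above about 17%, with every replicate also reaching it, limit read from the data, passing the limit was not always enough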
Target sequence (P13346 whole entry, looked up): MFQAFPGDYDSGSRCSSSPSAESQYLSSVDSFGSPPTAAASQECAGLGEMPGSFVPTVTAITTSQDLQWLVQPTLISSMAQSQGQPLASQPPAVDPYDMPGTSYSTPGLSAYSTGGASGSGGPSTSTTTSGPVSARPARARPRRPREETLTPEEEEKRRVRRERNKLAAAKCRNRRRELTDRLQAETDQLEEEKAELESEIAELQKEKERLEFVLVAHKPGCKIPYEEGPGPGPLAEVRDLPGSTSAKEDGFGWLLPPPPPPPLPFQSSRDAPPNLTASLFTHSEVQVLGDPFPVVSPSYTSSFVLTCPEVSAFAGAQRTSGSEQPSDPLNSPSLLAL
SR-BI uptake up: activators of SR-BI mediated DiI-HDL uptake, primary screen, ldlA[mSR-BI] CHO cells, DiI fluorescence | 3 h; 100 = double the neutral-control signal | activation, % at 12.5 µM | actives 0.096% (n = 320,000);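 active means mean replicate activation of at least 60% and every replicate at or above 60%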;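 further: 0% = median plate neutral-control signal and 100% = twice that signal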
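Assay system: CHO ldlA[mSR-BI] cells, LDL receptor-null, SR-BI overexpressing; medium: Ham's F12 with 0.5% BSA, HEPES 25 mM, pH 7.4; also added: DiI-HDL 10 µg/mL; timing: 3 h uptake period with compound, 37 °C; signal: DiI fluorescence, bottom read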
PvdQ inh: P. aeruginosa PvdQ acylase inhibitors, primary screen, biochemical, fluorescence, plate reader and imaging, single point; actives 0.063% (n = 340,000); inhibition, % at 10 µM; AID 488965, 2010; purified PvdQ acylase; PvdQ acylase [Pseudomonas aeruginosa LESB58]; in the data active means inhibition above about 30%, passing the limit was not always enough;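 further: 0% = vehicle neutral wells and 100% = reference inhibitor wells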
dFosB act-2: activators of mouse delta FosB DNA binding, confirmation, biochemical, fluorescence polarization, TAMRA-CDK5 oligo, cherry-picked samples | shares compounds with dFosB act-1 | purified delta FosB; normalised: neutral wells 0, positive control 100 | activation, % at 24.9 µM | 2,400 tested, under 10 active;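 active means highest replicate activation at or above 34% and every replicate reaching that threshold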;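 further: higher polarization means more probe DNA bound by delta FosB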
Numbers without * were called inactive; nt = no result given. An excerpt weighted towards active compounds, which were near 1.6% of everything screened.

SMILES | RAD54 branch | S100A4 inh HTS | SR-BI DiI inh | dFosB act-1 | SR-BI uptake up | PvdQ inh | dFosB act-2
COc1cc(OC)cc(-c2nnc(NC(=O)c3ccc4c(c3)OCCO4)o2)c1 | -3.5 | 2.2 | 2.7 | 25.7* | -2.7 | -7.2 | -8.3
CC(=O)Nc1ccc(NC(=O)C2CCCN(c3nnc(-n4cccc4)s3)C2)cc1 (stereo unspecified) | nt | nt | nt | 30.6* | nt | -13.2 | 0.2
Cc1ccc(NC(=O)Nc2ccc3c(c2)C(=O)OC3)cc1Cl | -2.2 | -0.2 | 0.9 | 29.0* | -0.9 | -4.8 | 3.5
CC(=O)N1CCN(C2=Nc3cccc4cccc2c34)CC1 | 28.2 | nt | -8.6 | 17.3* | 8.6 | 14.8 | 0.9
O=C(C[C@H]1CC[C@@H]2[C@H](COC[C@@H](O)CN2Cc2ccc3c(c2)OCO3)O1)Nc1ccccc1 | -2.9 | -3.2 | nt | nt | nt | nt | nt
COc1ccc(CN(C)C[C@@H]2OCCCC[C@@H](C)Oc3ccc(NS(=O)(=O)c4cn(C)cn4)cc3C(=O)N([C@@H](C)CO)C[C@H]2C)cc1 | 4.2 | 8.3 | nt | nt | nt | nt | nt
CC(=O)c1cn(CC(=O)Nc2ccc(C)cc2C)c2ccccc12 | -6.9 | nt | -16.8 | 27.9* | 16.8 | -14.5 | 7.6
O=C1C(Nc2ccccc2)=C(N2CCCCC2)C(=O)c2ccccc21 | nt | nt | -14.0 | -5.8 | 14.0 | 5.1 | nt
C[C@H]1CN([C@@H](C)CO)C(=O)c2cc(C#CC3(O)CCCC3)cnc2O[C@@H]1CN(C)C(=O)CC1CC1 | 4.0 | 4.4 | nt | nt | nt | nt | nt
CC(CCc1ccco1)NC(=O)CCc1nnc2ccc(NCc3ccccc3Cl)nn12 (stereo unspecified) | 8.1 | 1.3 | -3.9 | 22.5* | 3.9 | -4.7 | 0.5
COc1ccc(S(=O)(=O)N(C)C[C@H]2Oc3ccc(NC(=O)NC(C)C)cc3CC(=O)N([C@@H](C)CO)C[C@H]2C)cc1 | -6.2 | 4.3 | nt | nt | nt | nt | nt
Cc1nc(NC(=O)c2ccc(F)cc2)sc1C(=O)Nc1ccc2c(c1)CCC2 | 4.4 | nt | 59.8 | -5.0 | -59.8 | 2.0 | nt
O=C(NC(NC(=O)c1c(F)cccc1F)c1ccc([N+](=O)[O-])cc1)c1c(F)cccc1F | -13.0 | 2.6 | -8.3 | 23.9* | 8.3 | -13.6 | 5.2
CC(=O)N(C)C[C@@H]1Oc2ncc(C#Cc3ccc(F)cc3)cc2C(=O)N([C@@H](C)CO)C[C@@H]1C | -0.4 | 5.4 | nt | nt | nt | nt | nt
C[C@H](CO)N1C[C@H](C)[C@H](CN(C)Cc2ccc(C(=O)Nc3ccccc3N)cc2)Oc2ccc(NC(=O)NC3CCCCC3)cc2CC1=O | nt | -1.5 | nt | nt | nt | nt | nt
Cc1ccc(NC(=O)c2ccc(OC(=O)CCN3C(=O)c4ccccc4C3=O)cc2)cc1 | -3.3 | nt | nt | 35.0* | nt | -0.3 | 0.3
CCCNC(=O)Nc1ccc2c(c1)OC[C@H](C)N(C(=O)CC)C[C@H](C)[C@@H](OC)CN(C)C2=O | nt | 0.8 | nt | nt | nt | nt | nt
Cc1ccccc1-c1cnc2c(c1)C(=O)N([C@@H](C)CO)C[C@@H](C)[C@H](CN(C)C(=O)c1ccccc1)O2 | -5.0 | nt | nt | nt | nt | nt | nt
O=C(O)c1ccc(N/N=C/c2ccc(-c3ccccc3Cl)o2)cc1 | 7.5 | 4.4 | -5.3 | 1.5 | 5.3 | 4.2 | nt
Cc1cccc(CC2S/C(=N/N=C/c3ccco3)NC2=O)c1 (stereo unspecified) | -7.1 | -1.1 | -14.9 | 24.7* | 14.9 | 4.0 | -1.6
Nc1nonc1-n1nnc(C(=O)N/N=C/c2ccc3c(c2)OCO3)c1CSc1ccccc1 | -4.2 | 7.5 | -8.5 | 36.1* | 8.5 | 2.2 | 0.2
Cc1noc(C)c1NC(=O)N(C)C[C@@H]1Oc2c(NC(=O)c3ccc(-c4nccs4)cc3)cccc2C(=O)N([C@@H](C)CO)C[C@@H]1C | 3.1 | -19.1 | nt | nt | nt | nt | nt
COc1ccccc1NC(=O)/C(C#N)=C/c1c(C)nn(-c2ccc(F)cc2)c1Cl | nt | -2.0 | 22.3 | -10.1 | -22.3 | 6.7 | nt
CCOC(=O)c1nn(-c2ccccc2)c(=O)cc1OCC(=O)Nc1cc(C)ccc1OC | 9.1 | 0.8 | -8.8 | 22.5* | 8.8 | 2.3 | 5.5
Cc1cccc(Nc2nc(N)nc(-c3oc4ccccc4c3C)n2)c1 | -1.6 | -4.8 | 12.4 | 78.5* | -12.4 | -1.7 | -0.6
SMILES | RAD54 branch | S100A4 inh HTS | SR-BI DiI inh | dFosB act-1 | SR-BI uptake up | PvdQ inh | dFosB act-2
N#Cc1ccc(C23CC4(C2)[C@H](CN(CC2CCCCC2)[C@@H]4c2ccccc2)C3c2ccc(Cl)nc2)cc1 (stereo partly specified) | -0.6 | -1.5 | -14.4 | 24.8* | 14.4 | 1.3 | -0.5
CCCNC(=O)C[C@H]1CC[C@@H]2[C@H](COc3ccc(NC(=O)NCC)cc3C(=O)N2C)O1 | 3.9 | -7.7 | nt | nt | nt | nt | nt
CCCc1cc(=O)[nH]c(SCC(=O)Nc2ccc(OCc3ccccc3)cc2)n1 | 5.1 | 1.2 | -19.2 | 28.0* | 19.2 | 10.4 | 0.0
C[C@@H]1CCCCO[C@H](CN(C)C(=O)CCC(F)(F)F)[C@@H](C)CN([C@H](C)CO)C(=O)c2cc(NS(=O)(=O)c3ccccc3)ccc2O1 | -3.8 | 1.0 | nt | nt | nt | nt | nt
C[C@H]1CN([C@@H](C)CO)C(=O)Cc2cc(NS(C)(=O)=O)ccc2O[C@H]1CN(C)C(=O)Nc1ccc(C(F)(F)F)cc1 | 5.6 | -4.1 | nt | nt | nt | nt | nt
O=C(N/N=C/c1ccc(-c2cccc([N+](=O)[O-])c2)o1)c1ccccc1O | nt | 10.4 | 22.9 | 21.8* | -22.9 | -15.6 | -1.2
CC(=O)c1cn(CC(=O)Nc2cccc(C)c2C)c2ccccc12 | 1.9 | -1.1 | -4.0 | -7.1 | 4.0 | -6.4 | nt
COc1cccc(-c2ccc3c(c2)[C@@H]2[C@@H](CCN2C(=O)c2cnccn2)[C@@H](CO)N3)c1 | 0.4 | 5.2 | nt | nt | nt | nt | nt
COCCN(C(=O)COC(=O)/C=C/c1ccc(SC)cc1)c1c(N)n(Cc2ccccc2)c(=O)[nH]c1=O | -1.2 | 1.4 | 19.0 | 20.9* | -19.1 | 2.2 | 0.8
COc1ccc(N/C=C(\C=C\C#N)S(=O)(=O)c2ccccc2)cc1 | -10.0 | 6.2 | 22.7 | -3.0 | -22.7 | -0.2 | nt
Cc1ccc(OCCCCCCN2CCNCC2)c(Br)c1 | 15.5 | -6.9 | 21.6 | 22.5* | -21.6 | -2.9 | -2.0
COc1ccc(OC)c(Nc2nc(-c3ccncc3)nc3ccccc23)c1 | -11.8 | 2.4 | 47.6 | -6.6 | -47.6 | -10.7 | nt
O=C(C[C@H]1CC[C@@H]2[C@H](COC[C@@H](O)CN2Cc2cc(F)ccc2F)O1)N[C@H]1CCN(Cc2ccccc2)C1 | 1.8 | -0.2 | nt | nt | nt | nt | nt
